# High-throughput results deposited in PubChem by The Scripps Research Institute Molecular Screening Center.
# CHO-K1 Ca antag – M1 antagonist counterscreen hit in parental CHO-K1 cells. ATP-induced calcium, Fluo-8 fluorescence. inhibition, % at 3 µM. hit rate 0.6% among 360,000. AID 602250;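 active = inhibition above a per-plate cutoff, the plate's mean sample inhibition plus 3 SD, cut at about 24% in these data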;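 also: 0% = DMSO plus EC80 ATP and 100% = DMSO alone without ATP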
# CHO-K1 Ca PAM – nonselective activator or artifact in parental CHO-K1 calcium assay; hit rate 0.02% among 360,000; ATP EC20, Fluo-8 calcium fluorescence; 0% at ATP EC20, 100% at ATP max; activation, % at 3 µM;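 active = activation above the run cutoff, the mean activation of all test compounds plus 3 SD, cut at about 40% in these data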;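 also: peak over basal fluorescence ratio in a 140 s read after ATP addition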
# CHO parental Ca – counter-screen for OX1R antagonists: effect in parental CHO cells. hit rate 0.63% among 330,000. inhibition, % at 5.6 µM. parental CHO-K1, ATP-induced calcium, Fluo-8 fluorescence. AID 463079;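 active = inhibition above that plate's mean sample inhibition plus 3 SD, cut at about 26% in these data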;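 also: 0% = ATP-challenged DMSO wells and 100% = DMSO wells without ATP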
#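 Test system: untransfected parental CHO cell line; also added: ATP stimulus; dosing: 5.6 µM, single dose; signal: calcium-sensitive Fluo-8 fluorescence; measure: percent inhibition of ATP-evoked calcium rise, normalized to controls; benchmarks: low control ATP plus DMSO, high control DMSO only; replication: one well per compound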
# OX1R antag-1 – blocks the human orexin 1 receptor; O43613; OX1R-expressing cells, FRET antagonist read-out; inhibition, % at 6.6 µM; hit rate 1.8% among 330,000; AID 485270; in the data active = inhibition mostly above about 38%, no sharp cut-off; inactive = mostly below about 40%;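 also: 0% = agonist challenge alone and 100% = reference antagonist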
# Target sequence (O43613 whole entry, looked up): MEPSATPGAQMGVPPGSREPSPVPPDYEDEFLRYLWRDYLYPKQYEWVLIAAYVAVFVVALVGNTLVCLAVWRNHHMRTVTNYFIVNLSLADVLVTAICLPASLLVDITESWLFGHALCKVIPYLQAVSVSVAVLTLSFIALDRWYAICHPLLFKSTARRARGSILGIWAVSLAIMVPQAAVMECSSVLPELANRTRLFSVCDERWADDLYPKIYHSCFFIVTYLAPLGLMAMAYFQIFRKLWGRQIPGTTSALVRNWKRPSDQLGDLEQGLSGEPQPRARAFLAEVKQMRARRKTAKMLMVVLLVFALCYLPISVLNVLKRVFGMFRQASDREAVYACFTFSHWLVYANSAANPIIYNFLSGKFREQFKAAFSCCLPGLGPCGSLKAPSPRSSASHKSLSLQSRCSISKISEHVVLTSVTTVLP
# M1 ag parental – M1 agonist counterscreen hit in parental CHO-K1 cells. Fluo-8 calcium fluorescence; scaled to maximal ATP response, vehicle zero. activation, % at 3 µM. hit rate 0.48% among 360,000; in the data active = activation above about 15%;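 also: untransfected CHO-K1 host cells lacking M1 receptor as counterscreen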
# OX1R antag-2 – antagonists of human orexin 1 receptor | O43613 | CHO/OX1R cells, Fluo-8 calcium fluorescence, orexin A | inhibition, % at 5 µM | hit rate 0.43% among 330,000;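 active = inhibition above its plate's threshold, mean inhibition of all tested compounds on the plate plus 3 SD, cut at about 37% in these data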;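 also: 0% = orexin A challenge wells and 100% = SB-334867-A antagonist wells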
# * marks the source's active call; other numbers are inactive results; · = not tested or not shown. Hits are enriched below; roughly 2.9% of the tested compounds scored in any of these assays.
SMILES,CHO-K1 Ca antag,CHO-K1 Ca PAM,CHO parental Ca,OX1R antag-1,M1 ag parental,OX1R antag-2
CN(CC(=O)Nc1cccc(F)c1)CC(=O)Nc1ccccc1Oc1ccccc1,1,-8,-12,-3,0,-32
COc1ccc(CNC(=O)CCNS(=O)(=O)c2cccc3nsnc23)cc1,-13,16,-6,46,0,-15
CCCCCOc1ccc(C2C(C(=O)c3ccc(C)o3)=C(O)C(=O)N2c2cc(C)on2)cc1 (stereo not drawn),-5,3,-16,5,0,-14
O=C(NCCN1CCCCC1)c1ccco1,-7,17,13,1,0,-6
CC1Cc2ccccc2N1C(=O)C1CCCN(S(=O)(=O)c2cccc3cccnc23)C1 (stereo not drawn),-2,10,-17,58*,4,-6
Cc1cc(SCC(=O)NCCCN2CCCC2=O)nc2ccccc12,-7,3,-13,10,0,-9
CCN(CC)S(=O)(=O)c1cc(NC(=O)CNc2cccc(S(=O)(=O)N3CCCC3)c2)ccc1C,19,-4,45*,34,7,30
CC(NC(=O)Nc1nnc(C(F)(F)F)s1)(C(F)(F)F)C(F)(F)F,23,-3,60*,59*,8,51*
COc1cccc(Nc2nc3cc(C)ccc3cc2C)c1,26*,-14,·,·,0,·
C[C@@H]1CN([C@@H](C)CO)C(=O)c2cc(NS(C)(=O)=O)ccc2O[C@@H]1CN(C)Cc1ccc(C(F)(F)F)cc1,-7,-14,·,·,0,·
COc1ccccc1-c1c(C(F)(F)F)oc2cc(OC(=O)c3ccc([N+](=O)[O-])cc3)ccc2c1=O,-6,16,-13,73*,5,-3
O=C1N=C(N2CCOCC2)S/C1=C\c1cccnc1,-4,-7,7,37*,0,-4
COc1ccc(Cl)cc1C(=O)NCC(=O)OCc1ccccc1,-3,1,-20,31,1,-22
O=C(CN1C(=O)c2ccc([N+](=O)[O-])cc2C1=O)Nc1ccccc1N1CCCC1,-3,-20,-1,52*,1,1
Nc1nc2ccc(Cl)cc2cc1C(=O)NCc1ccc(Oc2ccccc2)cc1,28*,-6,·,·,6,·
Cc1ccc(NC(=O)Nc2ccc3c(c2)N(C)C(=O)CS3)cc1C,35*,-6,22,14,13,-5
NC(=O)c1ccsc1NC(=O)COC(=O)c1cnccn1,12,-23,-4,8,0,-7
O=C(c1cc(C2CC2)nn1-c1ccccc1)N1CCN(c2ccc(O)cc2)CC1,-2,-28,·,·,0,·
CCc1nc2c(OCC3COc4ccccc4O3)cccn2c1N(C)C(=O)c1ccccc1F (stereo not drawn),-18,10,·,·,5,·
COCCCNc1ncnc2sc3c(c12)CCC(C)C3 (stereo not drawn),30*,-5,-9,12,0,-31
CC1(C(=O)Nc2cccc3cccnc23)CCN1Cc1ccc(-c2ccccc2)o1 (stereo not drawn),2,3,·,·,0,·
CC(C)NC(=O)c1cc(C2CCCCN2C(=O)CCCc2ccccc2)on1 (stereo not drawn),-5,21,·,·,1,·
Cn1c2ccsc2c2ncn(Cc3ccccc3F)c(=O)c21,0,6,-8,42*,2,25
Cc1cc(C)c(NS(=O)(=O)c2ccc3c(c2)NC(=O)CCS3)c(C)c1,21,-15,-19,12,0,4
COc1ccc(CNC(=O)CNS(=O)(=O)c2ccc(Cl)cc2)cc1,-7,22,-11,7,1,-19
SMILES,CHO-K1 Ca antag,CHO-K1 Ca PAM,CHO parental Ca,OX1R antag-1,M1 ag parental,OX1R antag-2
COc1cc(-c2ccc3oc(-c4ccsc4)cc(=O)c3c2)cc(OC)c1OC,2,-7,-20,67*,2,9
COC(=O)c1ccccc1-c1c2ccc(=N)cc-2oc2cc(N)ccc12,88*,-23,102*,30*,678*,112*
Cc1ccc(NC(=O)c2ccc([N+](=O)[O-])o2)cc1C,-5,-10,-7,37,0,-4
CCCCNC(=O)C1CC(=O)N(CCc2ccc(C)cc2)C1 (stereo not drawn),-8,3,9,2,1,-14
CN1CCN(S(=O)(=O)c2ccc(Br)c3nsnc23)CC1,-8,16,-10,65*,0,-6
c1ccc(NC2=NCCN2CCCC2CCCCC2)cc1,-10,5,-13,22,2,-8
COC(=O)C(CCSC)NC(=O)c1cc2c(n(-c3ccccc3)c1=O)CC(C)(C)CC2=O (stereo not drawn),27*,-14,-20,7,0,-24
COc1ccc(COCC(O)CN2CCC(C(N)=O)CC2)cc1OC (stereo not drawn),10,17,8,12,19*,-2
CCOC(=O)/C=C1\SCC(=O)N1CC(=O)NCCc1ccc(F)cc1,0,17,0,5,17*,-20
COc1ccc(CNC(=O)c2cccc3c(-c4cccc(C(N)=O)c4)coc23)cc1OC,26*,-14,·,·,11,·
COc1ccccc1OCC(=O)Nc1ccc(-c2nnc(-c3ccco3)o2)cc1,-11,1,-15,64*,0,-2
CN(CC(=O)Nc1ccc(F)c(Cl)c1)S(=O)(=O)c1ccc2c(c1)n(C)c(=O)c(=O)n2C,-3,13,-14,4,0,-1
COc1ccc(-c2nc3c4ccccc4[nH]c(=O)n3n2)cc1,-12,20,-16,18,2,5
COc1ccc(CCNC(=O)/C(C#N)=C2\N=C(NC(=O)c3ccco3)c3ccccc32)cc1,-7,14,-4,13,1,-22
CCC(=O)OCCNc1cc(Sc2nc3ccccc3s2)c2nonc2c1[N+](=O)[O-],9,6,61*,52*,-1,60*
CC(C)[C@@H](NC(=O)C1CCC(CNC(=O)[C@H](Cc2ccccc2)NC(=O)OC(C)(C)C)CC1)C(=O)O (stereo partly drawn),8,-19,·,·,0,·
O=C(Nc1ccccc1)Nc1cccc2ccccc12,-17,19,-6,21,7,-29
CC(=O)Nc1ccc(S(=O)(=O)N(Cc2ccccc2)C(C)C)cc1,-9,23,3,43*,2,-8
CCC1CCCCN1CCCNC(=O)CNC(=O)c1nn(-c2ccc(OC)c(Cl)c2)c(=O)c2ccccc12 (stereo not drawn),-2,15,-10,27,0,-35
O=C1/C(=C\c2cc([N+](=O)[O-])ccc2O)SC(=S)N1Cc1ccc(Cl)cc1,7,-6,62*,32,7,68*
Cc1ccc(S(=O)(=O)N[C@@H](C)C(=O)OCC(=O)N2c3ccccc3NC(=O)C2(C)C)cc1,-19,22,-22,6,0,4
COc1ccc(CCNC(=O)N2c3ccccc3Sc3ccccc32)cc1,10,8,36*,45,7,30
Cc1ccc(C(=O)NCCSC(C)(C)C)cc1,-7,8,-18,5,0,-8
